The values that follow come from ChEMBL document CHEMBL4765317, “Novel bacterial topoisomerase inhibitors derived from isomannide” (Eur J Med Chem, 2020).

Converted amounts (≈) assume the structure as drawn.

One data set deals with Streptococcus pneumoniae. Description: Antibacterial activity against penicillin-resistant Streptococcus pneumoniae LSI-4246 assessed as reduction in bacterial growth by CLSI based broth microdilution method. The format is functional. (In general: Broth dilution looks for growth in wells or tubes with falling amounts of substance.)
The nature of data set [1]: Permeability across apical to basolateral side in human Caco2 cells at 10 uM by LC-MS/MS analysis. The class given is ADME, cell-based. As to conditions: Caco-2, read-out: permeability. (Caco-2 monolayers are a common model of the intestinal barrier.)
The target in data set [2] is T1, Sodium channel protein type 5 subunit alpha (Homo sapiens, UniProt Q14524). Description: Activation of recombinant human Nav1.5 late expressed in human HEK293 cells assessed as activation of late current at 30 uM by automated Qpatch clamp assay relative to control. The format is ADME, cell-based. As to conditions: hek293, 30 µM. Summed up:
(§1)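 Part of an eight-assay CiPA panel run in duplicate on an automated QPatch HT patch-clamp system at 3, 30 and 100 µM. Test compound came from a 30 mM DMSO stock. Records were filtered for seal quality, seal drop and current amplitude, and mean percent values are reported.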
For orientation: In patch-clamp work, channel activity is measured electrically.

Another data set has as its system Streptococcus pyogenes. Description: Antibacterial activity against Streptococcus pyogenes LSI-1235 assessed as reduction in bacterial growth by CLSI based broth microdilution method. The class given is functional.
Another data set deals with CYP2D6 (Homo sapiens, UniProt P10635). The data set is described as follows: Inhibition of human liver microsome CYP2D6 at 10 uM in presence of NADPH incubated for 10 to 30 mins by LC-MS-MS analysis. The class given is ADME. The settings on record: human liver microsomes, time 10-30 min.
Chain of CYP2D6 (P10635 whole entry): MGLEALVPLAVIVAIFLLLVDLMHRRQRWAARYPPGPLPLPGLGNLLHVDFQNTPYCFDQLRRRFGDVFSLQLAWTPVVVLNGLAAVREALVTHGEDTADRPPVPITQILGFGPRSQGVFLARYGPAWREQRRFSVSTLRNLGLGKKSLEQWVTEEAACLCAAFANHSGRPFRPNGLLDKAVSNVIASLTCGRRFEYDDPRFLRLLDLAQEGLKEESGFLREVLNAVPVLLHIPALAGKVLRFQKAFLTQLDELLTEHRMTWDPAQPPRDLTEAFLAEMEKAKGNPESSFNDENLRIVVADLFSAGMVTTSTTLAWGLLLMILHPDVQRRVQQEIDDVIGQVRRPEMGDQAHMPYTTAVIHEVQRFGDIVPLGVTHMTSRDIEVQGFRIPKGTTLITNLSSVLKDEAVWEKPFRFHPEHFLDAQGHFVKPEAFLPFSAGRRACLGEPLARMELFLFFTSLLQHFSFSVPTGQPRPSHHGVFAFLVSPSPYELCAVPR
The nature of data set [3]: Aqueous solubility of compound at 100 uM incubated for 90 mins by LC-MS/MS analysis. The class given is physicochemical. As to conditions: buffer. Summed up: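 Kinetic solubility measured in buffered aqueous solution at pH 7.4.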
The nature of data set [4]: Cytotoxicity against human HepaRG assessed as reduction in cell viability at 10 uM incubated for 24 hrs by Cell-Titer Glo assay. As to conditions: HepaRG cells, read-out: INH. The format is cell-based. Summed up: (§2)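 ATP-based viability read-out in HepaRG cells over a five-point concentration series (0.01, 0.1, 1, 10, 100 µM). Results are given as % cytotoxicity at each concentration.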

In data set [5] the test system is Staphylococcus aureus. Description: Antibacterial activity against Staphylococcus aureus USA300 assessed as reduction in bacterial growth by CLSI based broth microdilution method. The format is functional.
The target of a further data set is CYP2B6 (Homo sapiens, UniProt P20813). The data set is described as follows: Inhibition of human liver microsome CYP2B6 at 10 uM in presence of NADPH incubated for 10 to 30 mins by LC-MS-MS analysis. The format is ADME. The settings on record: human liver microsomes, time 10-30 min.
Chain of CYP2B6 (P20813 whole entry): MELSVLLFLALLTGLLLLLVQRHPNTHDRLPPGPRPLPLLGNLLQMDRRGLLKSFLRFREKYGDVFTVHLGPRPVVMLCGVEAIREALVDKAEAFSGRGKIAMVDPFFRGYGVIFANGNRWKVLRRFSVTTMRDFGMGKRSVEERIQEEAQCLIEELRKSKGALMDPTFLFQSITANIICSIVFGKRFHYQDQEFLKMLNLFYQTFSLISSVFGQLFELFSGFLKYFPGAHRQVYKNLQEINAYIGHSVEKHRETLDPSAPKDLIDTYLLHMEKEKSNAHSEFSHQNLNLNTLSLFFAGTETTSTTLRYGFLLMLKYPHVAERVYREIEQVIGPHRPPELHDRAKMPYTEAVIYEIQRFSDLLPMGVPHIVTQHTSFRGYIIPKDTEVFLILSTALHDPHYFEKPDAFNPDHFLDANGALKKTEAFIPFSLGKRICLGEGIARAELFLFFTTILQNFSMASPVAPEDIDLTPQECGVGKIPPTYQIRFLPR
Data set [6] has as its system Staphylococcus aureus. The data set is described as follows: Antibacterial activity against methicillin-resistant Staphylococcus aureus DRL-3161 assessed as reduction in bacterial growth by CLSI based broth microdilution method. The class given is functional.
Data set [7] has as its system Staphylococcus aureus. Description: Antibacterial activity against Staphylococcus aureus 3527 assessed as reduction in bacterial growth by CLSI based broth microdilution method. The class given is functional. Summed up: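 Host is a multidrug-resistant MRSA clinical isolate (formerly 1095), the parent of an isogenic D83N gyrase mutant. MIC was read by CLSI broth microdilution and reported in µg/mL.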

The target of another data set is CYP1A2 (Homo sapiens, UniProt P05177). Description: Inhibition of human liver microsome CYP1A2 at 10 uM in presence of NADPH incubated for 10 to 30 mins by LC-MS-MS analysis. The settings on record: human liver microsomes, time 10-30 min. The format is ADME.
Chain of CYP1A2 (P05177 whole entry): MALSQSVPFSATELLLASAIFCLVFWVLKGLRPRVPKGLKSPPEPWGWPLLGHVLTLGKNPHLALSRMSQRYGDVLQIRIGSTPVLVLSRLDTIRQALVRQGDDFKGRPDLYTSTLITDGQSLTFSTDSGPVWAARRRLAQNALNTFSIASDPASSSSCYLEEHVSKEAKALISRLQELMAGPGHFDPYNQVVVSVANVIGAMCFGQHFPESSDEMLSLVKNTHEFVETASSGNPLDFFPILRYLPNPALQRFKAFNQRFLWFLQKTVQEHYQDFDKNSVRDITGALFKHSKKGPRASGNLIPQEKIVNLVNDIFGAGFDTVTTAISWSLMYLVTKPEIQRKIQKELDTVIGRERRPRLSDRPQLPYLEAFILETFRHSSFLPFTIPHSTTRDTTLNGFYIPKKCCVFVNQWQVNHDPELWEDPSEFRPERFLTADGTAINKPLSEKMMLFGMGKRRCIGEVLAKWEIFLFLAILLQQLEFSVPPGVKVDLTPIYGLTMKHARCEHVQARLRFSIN
The target in data set [8] is T2, CYP3A4 (Homo sapiens, UniProt P08684). Description: Residual activity of human liver microsome CYP3A4 at 0.3 uM in presence of NADPH incubated for 10 to 30 mins by LC-MS-MS analysis. The settings on record: human liver microsomes.
T2 sequence (P08684 whole entry): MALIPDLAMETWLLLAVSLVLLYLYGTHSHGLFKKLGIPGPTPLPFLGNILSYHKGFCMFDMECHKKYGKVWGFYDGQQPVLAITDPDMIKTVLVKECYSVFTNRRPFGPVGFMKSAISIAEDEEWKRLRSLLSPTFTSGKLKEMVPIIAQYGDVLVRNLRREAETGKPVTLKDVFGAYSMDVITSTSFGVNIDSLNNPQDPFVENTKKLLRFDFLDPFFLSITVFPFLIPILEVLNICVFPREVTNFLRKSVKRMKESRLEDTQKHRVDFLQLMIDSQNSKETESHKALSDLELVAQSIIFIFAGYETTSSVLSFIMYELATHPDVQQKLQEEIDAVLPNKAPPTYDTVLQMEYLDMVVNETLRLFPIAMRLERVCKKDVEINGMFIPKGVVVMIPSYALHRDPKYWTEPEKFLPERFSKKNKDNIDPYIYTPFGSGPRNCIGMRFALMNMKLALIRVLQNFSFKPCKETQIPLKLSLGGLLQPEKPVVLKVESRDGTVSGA
Data set [9] has as its system Staphylococcus aureus. The data set is described as follows: Potency index, ratio of MIC90 of ciprofloxacin to MIC90 of compound for antibacterial activity against Fluoroquinolone-resistant Staphylococcus aureus assessed as reduction in bacterial growth by CLSI based broth microdilution method. The format is functional.
The target in another data set is KCNQ1 (Homo sapiens, UniProt P51787). Description: Inhibition of recombinant human KCNQ1 expressed in CHO-K1 cells at 3 uM by automated Qpatch clamp assay relative to control. As to conditions: CHO-K1 cells expressing recombinant human KCNQ1. The class given is ADME, cell-based. In a few lines:
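KCNQ1/hminK current recorded in duplicate on an automated QPatch HT at 3, 30 and 100 µM, from a 30 mM DMSO stock. Records were filtered for seal quality, seal drop and current amplitude. Peak outward current was evoked by a step to 60 mV. Block is the test-compound amplitude divided by control, where control is the mean over 15 s at the end of the control period. Chromanol 293B was the positive control.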

A short description of data set [10]: Cytotoxicity against human HepaRG assessed as reduction in cell viability at 0.01 uM incubated for 24 hrs by Cell-Titer Glo assay. The class given is cell-based. As to conditions: HepaRG cells, read-out: INH. In a few lines:
as §2

The target in data set [11] is T2, CYP3A4. Description: Residual activity of human liver microsome CYP3A4 at 0.1 uM in presence of NADPH incubated for 10 to 30 mins by LC-MS-MS analysis. The settings on record: human liver microsomes.
Data set [12] has as its target T2, CYP3A4. Description: Residual activity of human liver microsome CYP3A4 at 3 uM in presence of NADPH incubated for 10 to 30 mins by LC-MS-MS analysis. The settings on record: human liver microsomes.
Data set [13] deals with Sodium channel protein type 2 subunit alpha (Homo sapiens) (UniProt Q99250). The data set is described as follows: Inhibition of recombinant human full length Nav1.2 expressed in CHO-K1 cells at 100 uM by manual patch clamp assay relative to control. The class given is cell-based. Summed up:
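Off-target screen against a panel of 44 receptors, enzymes and transporters, run in duplicate at a single 100 µM concentration. Results are given as % inhibition. No concentration-response follow-up was done.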

Data set [14] addresses T1, Sodium channel protein type 5 subunit alpha. Description: Activation of recombinant human Nav1.5 late expressed in human HEK293 cells assessed as activation of late current at 3 uM by automated Qpatch clamp assay relative to control. As to conditions: hek293, 3 µM. The class given is ADME, cell-based. In a few lines:
as §1

Data set [15] in a line: Cytotoxicity against human HepaRG assessed as reduction in cell viability at 1 uM incubated for 24 hrs by Cell-Titer Glo assay. As to conditions: HepaRG cells, read-out: INH. The format is cell-based. In a few lines:
as §2

For data set [16], the system named is Staphylococcus aureus. Description: Antibacterial activity against Fluoroquinolone-resistant Staphylococcus aureus assessed as reduction in bacterial growth by CLSI based broth microdilution method. The class given is functional.

T1 sequence (Q14524 whole entry): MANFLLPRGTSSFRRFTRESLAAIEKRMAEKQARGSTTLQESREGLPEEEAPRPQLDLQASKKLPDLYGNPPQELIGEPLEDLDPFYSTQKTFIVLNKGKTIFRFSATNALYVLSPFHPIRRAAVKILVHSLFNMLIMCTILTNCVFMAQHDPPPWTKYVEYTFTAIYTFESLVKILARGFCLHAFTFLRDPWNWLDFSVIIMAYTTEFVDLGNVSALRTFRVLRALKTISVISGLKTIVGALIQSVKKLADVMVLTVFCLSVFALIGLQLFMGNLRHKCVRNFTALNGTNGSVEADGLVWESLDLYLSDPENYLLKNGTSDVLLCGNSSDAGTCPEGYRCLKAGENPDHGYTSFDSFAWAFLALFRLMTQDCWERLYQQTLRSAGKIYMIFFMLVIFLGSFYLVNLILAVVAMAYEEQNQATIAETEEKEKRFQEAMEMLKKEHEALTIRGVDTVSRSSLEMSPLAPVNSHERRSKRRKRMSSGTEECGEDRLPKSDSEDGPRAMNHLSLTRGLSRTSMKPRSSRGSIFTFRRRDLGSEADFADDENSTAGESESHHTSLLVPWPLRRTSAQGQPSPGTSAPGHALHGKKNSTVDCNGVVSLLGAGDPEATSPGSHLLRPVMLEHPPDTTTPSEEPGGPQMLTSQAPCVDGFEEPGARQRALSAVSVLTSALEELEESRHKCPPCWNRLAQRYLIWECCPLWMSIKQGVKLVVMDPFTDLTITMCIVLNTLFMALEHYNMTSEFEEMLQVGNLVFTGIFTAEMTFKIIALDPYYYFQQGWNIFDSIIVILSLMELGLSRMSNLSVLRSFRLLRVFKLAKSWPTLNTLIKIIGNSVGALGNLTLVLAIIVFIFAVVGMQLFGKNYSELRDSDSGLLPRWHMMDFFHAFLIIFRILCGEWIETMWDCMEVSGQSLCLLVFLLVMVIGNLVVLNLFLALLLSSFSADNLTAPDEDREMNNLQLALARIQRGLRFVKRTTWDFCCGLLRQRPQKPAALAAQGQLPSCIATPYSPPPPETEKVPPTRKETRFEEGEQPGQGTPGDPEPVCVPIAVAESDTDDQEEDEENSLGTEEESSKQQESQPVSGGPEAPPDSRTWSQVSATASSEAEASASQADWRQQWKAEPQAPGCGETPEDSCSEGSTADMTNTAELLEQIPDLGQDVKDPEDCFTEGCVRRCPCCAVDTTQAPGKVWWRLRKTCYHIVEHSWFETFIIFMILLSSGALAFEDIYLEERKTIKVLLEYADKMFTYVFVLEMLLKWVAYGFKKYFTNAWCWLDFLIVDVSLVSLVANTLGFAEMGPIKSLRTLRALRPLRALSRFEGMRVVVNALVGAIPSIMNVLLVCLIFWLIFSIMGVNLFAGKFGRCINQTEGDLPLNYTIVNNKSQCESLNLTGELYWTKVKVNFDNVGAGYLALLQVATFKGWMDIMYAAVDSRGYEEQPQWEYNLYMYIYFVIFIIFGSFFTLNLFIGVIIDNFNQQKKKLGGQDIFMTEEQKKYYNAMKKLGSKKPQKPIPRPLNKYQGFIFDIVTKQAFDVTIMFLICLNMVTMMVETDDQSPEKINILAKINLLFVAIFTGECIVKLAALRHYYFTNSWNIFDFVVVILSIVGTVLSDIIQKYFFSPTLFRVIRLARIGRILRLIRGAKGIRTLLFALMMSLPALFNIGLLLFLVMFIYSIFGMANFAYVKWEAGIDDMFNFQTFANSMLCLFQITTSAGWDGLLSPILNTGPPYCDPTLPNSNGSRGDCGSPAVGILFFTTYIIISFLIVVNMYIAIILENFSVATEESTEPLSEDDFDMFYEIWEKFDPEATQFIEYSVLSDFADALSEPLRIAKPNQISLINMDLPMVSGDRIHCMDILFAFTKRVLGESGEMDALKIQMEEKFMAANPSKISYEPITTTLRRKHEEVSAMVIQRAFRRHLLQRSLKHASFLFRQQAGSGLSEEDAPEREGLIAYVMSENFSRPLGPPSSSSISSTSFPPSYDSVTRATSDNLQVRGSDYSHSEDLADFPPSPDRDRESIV
Chain of KCNQ1 (P51787 whole entry): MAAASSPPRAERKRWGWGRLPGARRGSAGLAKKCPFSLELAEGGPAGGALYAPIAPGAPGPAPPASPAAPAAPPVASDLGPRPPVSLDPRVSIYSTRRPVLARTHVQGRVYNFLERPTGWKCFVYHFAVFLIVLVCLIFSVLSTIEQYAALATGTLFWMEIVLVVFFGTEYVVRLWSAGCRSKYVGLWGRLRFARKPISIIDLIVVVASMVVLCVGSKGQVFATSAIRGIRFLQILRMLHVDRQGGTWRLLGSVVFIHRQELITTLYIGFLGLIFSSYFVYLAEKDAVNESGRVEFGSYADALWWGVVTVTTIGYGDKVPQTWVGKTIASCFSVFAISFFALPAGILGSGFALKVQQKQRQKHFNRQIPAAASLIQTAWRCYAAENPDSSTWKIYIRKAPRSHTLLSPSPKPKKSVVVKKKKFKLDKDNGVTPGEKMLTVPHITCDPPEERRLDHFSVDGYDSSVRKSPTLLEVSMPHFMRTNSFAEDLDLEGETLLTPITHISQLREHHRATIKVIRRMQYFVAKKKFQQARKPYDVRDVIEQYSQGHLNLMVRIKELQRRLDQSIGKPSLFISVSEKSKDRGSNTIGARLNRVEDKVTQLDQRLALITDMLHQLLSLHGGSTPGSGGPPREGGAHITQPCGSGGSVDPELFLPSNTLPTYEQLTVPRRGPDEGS

For `COc1ccc2ncc(F)c(CC[C@@]3(O)CO[C@@H]4[C@@H](NCc5cc6c(cn5)OCCO6)CO[C@@H]43)c2n1`, the MIC is ≤ 0.12 µg/mL in the data set with Streptococcus pneumoniae; ≤ 0.12 µg/mL with Streptococcus pyogenes; 2 µg/mL (≈ 4.01 µM) with Staphylococcus aureus [5]; 1 µg/mL (≈ 2.01 µM) in the data set on Staphylococcus aureus [6]; 2 µg/mL (≈ 4.01 µM) in the data set on Staphylococcus aureus [7]. Moreover, in [1], the Papp A→B at 10 µM was 10.8 ×10⁻⁶ cm/s. Further, the Activity in data set [2] came to 7.7%; in data set [14] it was 3.4%. The inhibition at 10 µM at CYP2D6, at CYP2B6 and on CYP1A2 was < 50% throughout. This compound showed a solubility at […], 100 µM in data set [3] of 76.2 µM (≈ 38 µg/mL). Further, in data set [4], the cytotoxicity at 24 h, 10 µM was 8%. Moreover, the residual activity at 0.3 µM on CYP3A4 [8] is 89.9%. Besides, the Ratio with Staphylococcus aureus [9] is recorded as 16. Moreover, the inhibition at 3 µM on KCNQ1 was -2.9%. The cytotoxicity at 24 h, 0.01 µM in [10] stood at 6%. At CYP3A4 [11], the residual activity at 0.1 µM came out at 97%. In addition, at CYP3A4 [12], the residual activity at 3 µM was 60.4%. Also, in data set [13], the inhibition was determined as 78%. In data set [15], the cytotoxicity at 24 h, 1 µM turned out to be 9%. In addition, in the data set on Staphylococcus aureus [16], the MIC90 worked out at 2 µg/mL (≈ 4.01 µM).

As a reminder, the MIC is the lowest concentration found to suppress growth. In general, inhibition refers to the drop in the measured response relative to a control, in per cent. The solubility is the concentration that dissolves in the medium under given conditions. Read a high solubility as a readily soluble substance. For orientation: residual activity means what remains of the control signal, in per cent. As usually defined, the MIC90 is an inhibitory concentration at the 90% level, which refers to growth in some studies and to a panel of isolates in others.
